Laboratory results from ChEMBL document CHEMBL5674885, “HIV-1 Vpr counteracts HLTF-mediated restriction of HIV-1 infection in T cells” (Proc Natl Acad Sci U S A, 2019).
The source made the active and inactive calls. No cut-off for these calls is given here.

Columns and labels:
[1] = Cytotoxicity in human CEM.SS T cells assessed as cell viability level at 10 uM; format: toxicity, cell-based; conditions: time 7 day, read-out: Activity
[2] = target: T1, Aberrant vpr protein (Human immunodeficiency virus 1) (UniProt Q77YF9); test: Modulation of HIV-1 Vpr-dependent enhancement of HIV-1 replication in human CEM.SS T cells assessed as effect on percentages of cell-associated HIV-1 DNA at 10 uM added starting 12 hrs before HIV-1 infection until 7 dpi; format: cell-based; conditions: time 7.0 day
T1 sequence (whole entry): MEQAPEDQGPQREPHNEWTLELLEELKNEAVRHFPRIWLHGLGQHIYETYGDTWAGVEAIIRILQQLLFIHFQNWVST
Procedure, shortened: (§1)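 CEM.SS cells held in drug from ~12 h before infection to 7 dpi, infected (1×10⁵ cells) with a DNase-treated, qPCR-normalized 1:1 mix of NL4-3 reporters HIV-1.mRFP.vpr.wt and HIV-1.RFP.vpr.Q8*, combined moi 0.006–0.02. Density was reset on 3 and 5 dpi, and only cultures with <5% RFP⁺ cells at 7 dpi were kept. Share of each virus DNA at 7 dpi came from SYBR qPCR of RFP/mRFP amplicons against plasmid standards; three biological replicates.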

[3] = Cytotoxicity in human CEM.SS T cells assessed as cell viability level at 1 nM; format: toxicity, cell-based; conditions: time 7 day, read-out: Activity
[4] = target: T1, Aberrant vpr protein (Human immunodeficiency virus 1); test: Modulation of HIV-1 Vpr-dependent enhancement of HIV-1 replication in human CEM.SS T cells assessed as effect on percentages of cell-associated HIV-1 DNA at 1 nM added starting 12 hrs before HIV-1 infection until 7 dpi; format: cell-based; conditions: time 7.0 day; procedure, shortened: as §1
[5] = Cytotoxicity in human CEM.SS T cells assessed as cell viability level at 0.67 uM; format: toxicity, cell-based; conditions: time 7 day, read-out: Activity
[6] = target: T1, Aberrant vpr protein (Human immunodeficiency virus 1); test: Modulation of HIV-1 Vpr-dependent enhancement of HIV-1 replication in human CEM.SS T cells assessed as effect on percentages of cell-associated HIV-1 DNA at 0.67 uM added starting 12 hrs before HIV-1 infection until 7 dpi; format: cell-based; conditions: time 7.0 day; procedure, shortened: as §1
[7] = Cytotoxicity in human CEM.SS T cells assessed as cell viability level at 1 uM; format: toxicity, cell-based; conditions: time 7 day, read-out: Activity
[8] = target: T1, Aberrant vpr protein (Human immunodeficiency virus 1); test: Modulation of HIV-1 Vpr-dependent enhancement of HIV-1 replication in human CEM.SS T cells assessed as effect on percentages of cell-associated HIV-1 DNA at 1 uM added starting 12 hrs before HIV-1 infection until 7 dpi; format: cell-based; conditions: time 7.0 day; procedure, shortened: as §1
[9] = Cytotoxicity in human CEM.SS T cells assessed as cell viability level at 3 uM; format: toxicity, cell-based; conditions: time 7 day, read-out: Activity
[10] = target: T1, Aberrant vpr protein (Human immunodeficiency virus 1); test: Modulation of HIV-1 Vpr-dependent enhancement of HIV-1 replication in human CEM.SS T cells assessed as effect on percentages of cell-associated HIV-1 DNA at 3 uM added starting 12 hrs before HIV-1 infection until 7 dpi; format: cell-based; conditions: time 7.0 day; procedure, shortened: as §1
[11] = Cytotoxicity in human CEM.SS T cells assessed as cell viability level at 200 nM; format: toxicity, cell-based; conditions: time 7 day, read-out: Activity
[12] = target: T1, Aberrant vpr protein (Human immunodeficiency virus 1); test: Modulation of HIV-1 Vpr-dependent enhancement of HIV-1 replication in human CEM.SS T cells assessed as effect on percentages of cell-associated HIV-1 DNA at 200 nM added starting 12 hrs before HIV-1 infection until 7 dpi; format: cell-based; conditions: time 7.0 day; procedure, shortened: as §1
[13] = Cytotoxicity in human CEM.SS T cells assessed as cell viability level at 2 uM; format: toxicity, cell-based; conditions: time 7 day, read-out: Activity
[14] = target: T1, Aberrant vpr protein (Human immunodeficiency virus 1); test: Modulation of HIV-1 Vpr-dependent enhancement of HIV-1 replication in human CEM.SS T cells assessed as effect on percentages of cell-associated HIV-1 DNA at 2 uM added starting 12 hrs before HIV-1 infection until 7 dpi; format: cell-based; conditions: time 7.0 day; procedure, shortened: as §1

NC(=O)C1CCCc2c1[nH]c1ccc(Cl)cc21 (centres undefined)
viability at 168 h, 10 µM [1]: > 80% | Activity [2]: inactive

CC(/C=C/C(=O)NO)=C\[C@@H](C)C(=O)c1ccc(N(C)C)cc1 [TRICHOSTATIN]
viability at 168 h, 0.001 µM [3]: > 80% | Activity [4]: inactive

CCCc1cc(C)[nH]c(=O)c1CNC(=O)c1cc(-c2ccnc(N3CCN(C)CC3)c2)cc2c1cnn2C(C)C
viability at 168 h, 0.67 µM [5]: > 80% | Activity [6]: inactive

COc1cc2c(NC3CCN(C(C)C)CC3)nc(C3CCCCC3)nc2cc1OCCCN1CCCC1
viability at 168 h, 1 µM [7]: > 80% | Activity [8]: inactive

CC1=NN(c2ccc(C(=O)O)cc2)C(=O)/C1=C\c1ccc(-c2cc(C)c(C)cc2[N+](=O)[O-])o1
viability at 168 h, 3 µM [9]: > 80% | Activity [10]: inactive

O=C(CCCCCCC(=O)Nc1ccccc1)NO [VORINOSTAT]
viability at 168 h, 0.2 µM [11]: > 80% | Activity [12]: inactive

CC(C)N(CCCNC(=O)Nc1ccc(C(C)(C)C)cc1)C[C@H]1O[C@@H](n2cc(Br)c3c(N)ncnc32)[C@H](O)[C@@H]1O
viability at 168 h, 2 µM [13]: > 80% | Activity [14]: inactive
